# EBV gp42 inh = inhibitors of Epstein-Barr virus glycoprotein 42. Q1HVG2. Fluorescence polarization binding assay, mP read-out. inhibition, % (tested at 21.74 µM). 0.42% of 220,000 active. AID 1085; in the data active = inhibition above about 50%
# RBBP9 inhibitor = human RBBP9 hydrolase inhibition; AID 1515; inhibition, % at 7.94 µM; recombinant RBBP9, FP-Rh probe fluorescence polarization; 0.2% of 220,000 active; O75884;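 active = inhibition above the campaign mean of all tested compounds plus 3 SD, cut at about 14% in these data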
# Target sequence (O75884 whole entry, looked up): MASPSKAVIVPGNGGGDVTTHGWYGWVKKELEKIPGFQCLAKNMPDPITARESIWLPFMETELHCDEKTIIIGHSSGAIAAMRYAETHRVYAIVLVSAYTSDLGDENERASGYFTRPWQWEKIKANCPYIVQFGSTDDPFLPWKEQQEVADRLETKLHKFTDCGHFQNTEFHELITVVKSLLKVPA
#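 Test system: recombinant human RBBP9; Timing: 30 min then 45 min, 25 °C; Detection: fluorescence polarization; Control set: RBBP9 with DMSO as uninhibited control, no-protein wells as full inhibition; Compound dosing: one concentration, 7.94 µM nominal, 0.794% DMSO; Probe or stimulus: FP-Rh activity-based probe, 375 nM before mixing.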
# p47phox inh = p47phox (human) inhibition | P14598 | p47phox/p22phox peptide binding, fluorescence polarization, 2 h | inhibition, % at 24.7 µM | 0.53% of 220,000 active | AID 1274
# WT yeast gro inh = growth inhibition of WT yeast, mitochondrial fusion screen | mitochondrial fusion phenotypic screen, WT strain | inhibition, % at 10 µM | 2.1% of 190,000 active; in the data active = inhibition above about 58%; tested in S. cerevisiae
# 14-3-3 Bad PPI = disrupts binding of bovine 14-3-3 zeta to phospho-Bad peptide; P63103; TR-FRET 14-3-3zeta/Dy647-pBad peptide displacement, 1 h; inhibition, % at 21.7 µM; 0.71% of 220,000 active;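 active = inhibition above about 70%, limit read from the data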
# Target sequence (P63103 whole entry, looked up): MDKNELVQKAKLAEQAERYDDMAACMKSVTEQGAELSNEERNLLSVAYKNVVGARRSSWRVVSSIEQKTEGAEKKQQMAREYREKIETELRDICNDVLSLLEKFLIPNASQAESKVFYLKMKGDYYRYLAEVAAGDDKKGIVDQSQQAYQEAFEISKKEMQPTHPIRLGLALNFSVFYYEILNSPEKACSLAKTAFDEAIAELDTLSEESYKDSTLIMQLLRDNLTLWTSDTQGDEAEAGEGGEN
# eIF4E-4G inh = eIF4E/eIF4G interaction inhibition in translation initiation; inhibition, % at 21.7 µM; 0.37% of 220,000 active; TR-FRET eIF4E-eIF4GI(517-606) binding, 2 h; P63073+Q04637; AID 782
# Hits are given with their value; 0 = inactive; - = no result shown. Only some compounds are listed: those with a hit (about 3.7% of all), similar ones and a draw of the others.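 The calls were made as follows, unless noted: active = inhibition above about 30% (limit read from the data); inactive = the rest.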
SMILES,EBV gp42 inh,RBBP9 inhibitor,p47phox inh,WT yeast gro inh,14-3-3 Bad PPI,eIF4E-4G inh
CC(C)C(O)(C#CCN1CCCCC1)c1ccccc1 (stereo not drawn),0,0,0,0,80.3,0
Cc1cnc(NC(=O)CSc2nc3ccccc3s2)s1,0,0,0,0,0,0
CCC(=O)Nc1ccc(C(=O)CSc2nnc(-c3ccc(NS(=O)(=O)CC)cc3)o2)cc1OC,0,0,0,-,0,0
Cc1ccc(-c2csc3ncnc(Cl)c23)cc1,0,0,0,0,0,0
COc1cc(CNCc2ccccn2)ccc1OCc1ccc(Cl)c(Cl)c1,0,0,0,72,0,0
Cc1cc(=O)oc2cc(OCC(=O)OCC(=O)NC3CC3)ccc12,0,0,0,0,0,0
CCOC(=O)CNC(=S)N(Cc1ccccc1)Cc1ccccc1F,0,0,0,0,0,0
Cc1ccccc1NC(=O)c1ccc(Cn2cc([N+](=O)[O-])cn2)o1,0,0,0,0,0,0
Cc1ccc(-c2csc3ncnc(N4CCc5ccccc5C4)c23)cc1,0,0,0,66,0,0
Cn1cc(NC(=O)Nc2ccc(C(F)(F)F)cc2)c(C(F)(F)F)n1,0,0,0,-,0,0
COC(=O)c1sccc1-n1cccc1C(=O)C(=O)N1CCOCC1,0,0,0,0,0,0
CCO[C@@H]1OC(C(=O)O)=C[C@H](c2csc3ccccc23)[C@H]1CCCO,0,0,-,0,0,0
Cc1ccccc1-n1c(SCc2c(C)noc2C)nnc1-c1cccnc1,89.1,0,0,0,0,0
O=C1CCN(S(=O)(=O)c2ccccc2)CCN1CCOCc1cccc(F)c1,0,-,0,-,0,0
COc1ccccc1N1C(=O)C2C(C(=O)c3ccccc3)=NN(c3ccccc3OC)C2C1=O (stereo not drawn),0,0,0,-,0,0
CCOC(=O)c1oc2cc(OCC(=O)OC)ccc2c(=O)c1-c1ccc(OC)c(OC)c1,51,0,0,-,0,0
O=C(Cn1cc2c(n1)CCCCC2)N1CCCCC1,0,0,0,0,0,0
COc1ccc(NC(=O)c2sc3nc(Cc4ccccc4)cc(C(F)(F)F)c3c2N)cc1OC,0,0,0,0,0,0
CSc1nnc(C)c(=O)n1COC(=O)COc1ccc(Cl)cc1Cl,0,0,48,0,0,0
CCc1nc(NC(C)(C)C)c2cnn(-c3ccccc3)c2n1,0,0,0,-,0,0
COc1cccc(OC)c1-c1nn(-c2ncc(C(F)(F)F)cc2Cl)c(=O)o1,0,0,0,-,0,0
COc1ccccc1N1CCN(C(=O)c2ccc(CSc3ccccc3)cc2)CC1,0,0,0,61,0,0
COc1ccc(C(C)=O)cc1COC(=O)c1cnc(Cl)c(Cl)c1,0,0,0,0,0,0
O=C(NCCc1c[nH]c2ccccc12)/C(=C\c1cccnc1)NC(=O)c1ccccc1F,0,0,0,-,0,0
Cc1ccc(SCc2c(-c3ccccc3)nn(C)c2Cl)cc1,0,0,0,0,0,0
SMILES,EBV gp42 inh,RBBP9 inhibitor,p47phox inh,WT yeast gro inh,14-3-3 Bad PPI,eIF4E-4G inh
Cc1cc(Oc2cnn(C(C)(C)C)c(=O)c2Cl)cc(C(C)C)c1,0,0,0,67.3,0,0
CC(C)CCNCC(=O)NC(c1ccccc1)c1ccccc1,0,0,0,0,0,0
Oc1nc(Nc2ccc(F)cc2)sc1/C=C1\C=Nc2ccccc21,0,0,0,-,0,0
O=C(C1CCCO1)N1CCN(C(=S)Nc2ccc(F)cc2)CC1 (stereo not drawn),0,0,0,0,0,0
Cc1cc(C)cc(NC(=O)Nc2ccc(Cl)cn2)c1,0,0,0,0,0,0
CCOC(=O)C(=O)/C(=C\N(C)C)c1onc(-c2ccccc2)c1C(=O)OC,132,0,0,0,-,-
CCOC(=O)C1(Cc2cccc(OC)c2)CCN(Cc2cc(OC)ccc2OC)CC1,0,0,0,0,80.2,0
CC1=C(C#N)C(=O)N(C2CCS(=O)(=O)C2)C(=O)/C1=C\c1ccc(C)o1 (stereo not drawn),118,0,0,-,0,38
Cc1ccccc1Cn1nc(C)c(NC(=O)/C=C/c2cnn(C)c2)c1C,0,0,0,0,0,0
CCOc1ccc(C2C(C(=O)Nc3ccc(F)cc3)=C(C)Nc3nc(CCCO)nn32)cc1 (stereo not drawn),0,0,0,0,77,0
Cc1ccc(C)c(-n2[nH]c3c4c(ccc3c2=O)C(=O)c2ccccc2C4=O)c1,0,0,0,67,0,0
CCCc1ccc2c(N)c(C#N)sc2n1,-,0,-,0,-,-

# Screening data (PubChem)
